Source: ChEMBL document CHEMBL1134379, “Covalently induced activation of the delta opioid receptor by a fluorogenic affinity label, 7'-(phthalaldehydecarboxamido)naltrindole (PNTI)” (J Med Chem, 2001)
pIC50, pKi: −log10 of the molar value.

Columns and labels:
[1] = biological target: T1, Delta-type opioid receptor (Homo sapiens, UniProt P41143); experiment: Irreversible binding to delta receptor after pretreatment with naloxone (1 uM) at 20 nM of the compound.
[2] = biological target: T1, Delta-type opioid receptor; experiment: Irreversible binding to delta receptor before pretreatment with naloxone (1 uM) at 20 nM of the compound.
[3] = biological target: T1, Delta-type opioid receptor; experiment: Irreversible binding to delta receptor before pretreatment with naloxone (1 uM) at 1 uM of the compound.
[4] = biological target: T1, Delta-type opioid receptor; experiment: Irreversible binding to delta receptor after pretreatment with naloxone (1 uM) at 1 uM of the compound.
[5] = biological target: T1, Delta-type opioid receptor; experiment: Irreversible binding to delta receptor before pretreatment with naloxone (1 uM) at 1 uM
[6] = biological target: T1, Delta-type opioid receptor; experiment: Binding affinity towards delta-opioid receptor from CHO cells; assay type: cell-based, Cricetulus griseus
[7] = biological target: Kappa-type opioid receptor (Homo sapiens, UniProt P41145); experiment: Binding affinity towards opioid receptor kappa 1 from CHO cells; assay type: cell-based, Cricetulus griseus
Sequence of Kappa-type opioid receptor (P41145 whole entry): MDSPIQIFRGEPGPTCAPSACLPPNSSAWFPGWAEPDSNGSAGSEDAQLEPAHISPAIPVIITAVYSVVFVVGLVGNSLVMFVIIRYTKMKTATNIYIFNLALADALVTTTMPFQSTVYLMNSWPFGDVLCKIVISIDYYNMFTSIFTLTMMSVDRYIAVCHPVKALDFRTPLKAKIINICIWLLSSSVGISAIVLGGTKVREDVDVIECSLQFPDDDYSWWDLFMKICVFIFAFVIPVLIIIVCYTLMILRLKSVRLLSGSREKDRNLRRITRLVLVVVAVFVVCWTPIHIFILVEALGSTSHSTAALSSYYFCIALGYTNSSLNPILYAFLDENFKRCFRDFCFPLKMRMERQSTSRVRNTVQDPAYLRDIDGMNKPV

[8] = biological target: Mu-type opioid receptor (Homo sapiens, UniProt P35372); experiment: Binding affinity towards mu-opioid receptor from CHO cells; assay type: cell-based, Cricetulus griseus
Sequence of Mu-type opioid receptor (P35372 whole entry): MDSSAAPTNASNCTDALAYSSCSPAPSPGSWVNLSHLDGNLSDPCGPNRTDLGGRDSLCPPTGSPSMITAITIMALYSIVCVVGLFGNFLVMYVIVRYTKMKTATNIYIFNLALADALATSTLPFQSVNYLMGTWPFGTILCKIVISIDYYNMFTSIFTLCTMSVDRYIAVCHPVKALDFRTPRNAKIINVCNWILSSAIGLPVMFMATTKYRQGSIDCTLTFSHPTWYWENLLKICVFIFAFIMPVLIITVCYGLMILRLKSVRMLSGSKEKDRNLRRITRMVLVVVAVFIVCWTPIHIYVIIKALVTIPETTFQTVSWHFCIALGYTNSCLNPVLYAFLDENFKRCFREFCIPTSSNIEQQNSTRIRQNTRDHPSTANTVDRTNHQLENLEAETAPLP

[9] = species on record: Mus musculus; experiment: Agonist activity in mouse vas deferens (MVD) assay.; assay type: functional, organism-based
In short: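 Electrically stimulated mouse vas deferens preparation. The compound's inhibition of the twitch was measured and the IC50 was derived from the concentration–effect curve.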

[10] = tested on: Mus musculus; experiment: Antinociceptive activity by mouse tail-flick antinociceptive assay after icv administration in mouse.; assay type: functional

T1 sequence (P41143 whole entry): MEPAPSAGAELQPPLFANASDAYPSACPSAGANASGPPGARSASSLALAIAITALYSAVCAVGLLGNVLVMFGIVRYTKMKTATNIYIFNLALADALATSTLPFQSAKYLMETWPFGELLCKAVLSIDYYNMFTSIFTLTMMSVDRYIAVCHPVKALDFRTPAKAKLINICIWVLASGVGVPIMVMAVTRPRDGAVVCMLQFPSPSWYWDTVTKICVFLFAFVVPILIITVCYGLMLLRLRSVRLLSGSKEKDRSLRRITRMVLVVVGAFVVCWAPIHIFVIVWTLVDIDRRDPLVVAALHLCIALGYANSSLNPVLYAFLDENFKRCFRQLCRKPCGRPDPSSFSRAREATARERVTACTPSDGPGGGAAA

Structure (SMILES)	Binding [1]	Binding [2]	Binding [3]	Binding [4]	Binding [5]	pKi [6]	pKi [7]	pKi [8]	pIC50 [9]	ED50 [10]
O=C(Nc1cccc2c3c([nH]c12)C1Oc2c(O)ccc4c2[C@@]12CCN(CC1CC1)[C@H](C4)[C@]2(O)C3)c1ccccc1 (stereo partly drawn)	70%	42%	7%	20%	–	–	–	–	–	–
O=Cc1ccc(C(=O)Nc2cccc3c4c([nH]c23)C2Oc3c(O)ccc5c3[C@@]23CCN(CC2CC2)[C@H](C5)[C@]3(O)C4)cc1C=O (stereo partly drawn)	28%	30%	–	10%	3%	8.72	7.70	7.83	9.92	2.06 nM
